Experimental data: publication PMC9890357 (Food Science of Animal Resources, 2023)
No end group written: not given here.

What was measured:
[1] = synthetic ACE inhibitor drugs; ref Lee and Hur, 2017; cited from earlier work
ACE = details: peptides with C-terminal Tyr residues; ref Chen et al., 2009; Erdmann et al., 2006; Ko et al., 2012; Liu et al., 2021; Yu et al., 2019; cited from earlier work
[2] = target: ACE (angiotensin I-converting enzyme) (Homo sapiens, UniProt P12821); test: ACE inhibition activity; assay type: biochemical
Method in brief: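 Commercial ACE kit-WST run according to the manufacturer's protocol. The test compound was a peptide purified from an alcalase hydrolysate of velvet antler (<5 kDa ultrafiltration fraction, then Sephadex G-25, then reverse-phase HPLC) and lyophilized. Results are reported as mean±SD. Groups were compared by one-way ANOVA with Duncan's multiple range test, with significance at p<0.05.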

ACE (angiotensin I-converting enzyme), sequence (P12821 30-1306, species assumed): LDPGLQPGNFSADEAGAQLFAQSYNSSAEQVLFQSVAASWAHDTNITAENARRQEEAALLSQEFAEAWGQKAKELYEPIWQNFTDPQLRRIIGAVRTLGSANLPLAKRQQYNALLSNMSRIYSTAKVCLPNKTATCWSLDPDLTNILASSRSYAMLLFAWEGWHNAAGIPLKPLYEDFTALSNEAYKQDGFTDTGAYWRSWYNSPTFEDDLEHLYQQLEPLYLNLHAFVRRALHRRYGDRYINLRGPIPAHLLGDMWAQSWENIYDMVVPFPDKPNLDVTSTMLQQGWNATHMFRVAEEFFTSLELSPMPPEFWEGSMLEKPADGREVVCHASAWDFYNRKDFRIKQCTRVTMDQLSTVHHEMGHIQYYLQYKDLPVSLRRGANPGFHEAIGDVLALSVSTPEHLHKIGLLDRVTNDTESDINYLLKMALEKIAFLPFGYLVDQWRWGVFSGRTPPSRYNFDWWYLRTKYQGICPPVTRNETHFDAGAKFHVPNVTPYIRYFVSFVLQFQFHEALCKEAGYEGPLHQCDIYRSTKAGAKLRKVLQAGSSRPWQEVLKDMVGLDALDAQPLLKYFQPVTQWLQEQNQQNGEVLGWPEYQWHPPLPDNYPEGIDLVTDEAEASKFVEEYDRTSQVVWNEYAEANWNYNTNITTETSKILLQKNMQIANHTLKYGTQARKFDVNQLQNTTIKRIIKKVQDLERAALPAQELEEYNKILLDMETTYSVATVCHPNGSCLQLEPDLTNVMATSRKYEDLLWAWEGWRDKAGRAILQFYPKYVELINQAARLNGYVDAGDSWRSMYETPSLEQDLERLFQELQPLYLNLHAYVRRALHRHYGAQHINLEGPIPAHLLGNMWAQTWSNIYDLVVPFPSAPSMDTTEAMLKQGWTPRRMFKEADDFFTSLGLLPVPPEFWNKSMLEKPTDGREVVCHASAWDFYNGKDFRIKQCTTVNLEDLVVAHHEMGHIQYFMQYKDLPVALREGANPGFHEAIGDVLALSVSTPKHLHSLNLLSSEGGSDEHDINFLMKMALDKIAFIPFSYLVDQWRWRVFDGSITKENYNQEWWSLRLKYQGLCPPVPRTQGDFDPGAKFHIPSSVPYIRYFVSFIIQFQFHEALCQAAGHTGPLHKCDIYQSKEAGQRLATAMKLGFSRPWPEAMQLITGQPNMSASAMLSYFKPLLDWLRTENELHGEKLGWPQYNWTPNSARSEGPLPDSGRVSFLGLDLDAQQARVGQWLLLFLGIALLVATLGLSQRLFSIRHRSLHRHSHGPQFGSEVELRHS

Compound	side effects [1]	ACE inhibitory activity (in words) (ACE)	other results
CCOC(=O)[C@H](CCc1ccccc1)N[C@H]1CCc2ccccc2N(CC(=O)O)C1=O [benazepril]	headaches, insomnia, fatigue, and increased blood potassium levels	–	–
C[C@H](CS)C(=O)N1CCC[C@H]1C(=O)O [captopril]	headaches, insomnia, fatigue, and increased blood potassium levels	–	–
CCOC(=O)[C@H](CCc1ccccc1)N[C@@H](C)C(=O)N1CCC[C@H]1C(=O)O [enalapril]	headaches, insomnia, fatigue, and increased blood potassium levels	–	–
Arg-Val-Tyr	–	potent ACE inhibitory activities	–
DNRYY [DNRYY, Asp-Asn-Arg-Tyr-Tyr]	–	–	IC50 [2]: 3.72 µM; inhibition at 1.75 µM ([2]; read-out: ACE inhibition): 23.6%; inhibition at 3.5 µM ([2]; read-out: ACE inhibition): 48.1%; inhibition at 7 µM ([2]; read-out: ACE inhibition): 69.8%; inhibition at 14 µM ([2]; read-out: ACE inhibition): 89.5%
Ile-Tyr	–	potent ACE inhibitory activities	–
Met-Tyr	–	potent ACE inhibitory activities	–
Val-Tyr	–	potent ACE inhibitory activities	–
